Data set [1] relates to yeast strain expressing hANT3. Description: microbe, parasite or virus in culture. The following applies: Saccharomyces cerevisiae, read-out: Activity hANT3 IC50. It counts as cell-based.
Data set [2] can be described thus: in vitro. The following applies: Saccharomyces cerevisiae.
For data set [3], the target named is T1, human ANT2 (Homo sapiens, UniProt P05141).
T1 sequence (P05141 1-298): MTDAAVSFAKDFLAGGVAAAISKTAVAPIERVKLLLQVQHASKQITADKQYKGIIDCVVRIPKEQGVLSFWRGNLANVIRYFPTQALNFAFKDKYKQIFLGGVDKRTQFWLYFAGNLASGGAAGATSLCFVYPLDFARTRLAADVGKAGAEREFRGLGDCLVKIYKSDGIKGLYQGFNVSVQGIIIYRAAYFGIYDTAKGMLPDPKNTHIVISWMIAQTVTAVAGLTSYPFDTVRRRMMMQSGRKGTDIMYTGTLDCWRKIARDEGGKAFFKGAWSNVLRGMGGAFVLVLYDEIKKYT
Description: ADP/ATP exchange with Lactococcus lactis expressing hANT2. In kind it is biochemical.

A further data set concerns human ANT isoforms. Description: ADP/ATP exchange in L. lactis, human ANT isoforms. It counts as biochemical. The following applies: single-concentration test of compounds selected from the yeast growth assay.
Data set [4] has as its system yeast strain expressing hANT1. As to the kind of experiment: microbe, parasite or virus in culture. In kind it is cell-based. The following applies: Saccharomyces cerevisiae, read-out: Activity hANT1 IC50.
Data set [5] concerns the target T1, human ANT2. As to the kind of experiment: ADP/ATP exchange with isolated yeast mitochondria expressing hANT2. It counts as biochemical.
Data set [6] can be described thus: in vitro. To be noted: Saccharomyces cerevisiae. This is another data set of the same source.
Data set [7] addresses T2, human ANT1 (Homo sapiens, UniProt P12235).
T2 sequence (P12235 1-298): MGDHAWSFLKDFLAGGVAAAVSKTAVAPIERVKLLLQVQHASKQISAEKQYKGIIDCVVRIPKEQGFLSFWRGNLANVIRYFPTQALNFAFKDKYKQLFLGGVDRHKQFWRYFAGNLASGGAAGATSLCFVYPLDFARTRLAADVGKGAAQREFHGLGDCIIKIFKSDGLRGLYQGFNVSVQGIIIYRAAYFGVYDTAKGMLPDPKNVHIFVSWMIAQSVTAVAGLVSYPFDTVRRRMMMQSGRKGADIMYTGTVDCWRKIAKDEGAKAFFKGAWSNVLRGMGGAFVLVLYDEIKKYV
As to the kind of experiment: ADP/ATP exchange with Lactococcus lactis expressing hANT1. It counts as biochemical.

For data set [8], the target named is T2, human ANT1. Description: ADP/ATP exchange with isolated yeast mitochondria expressing hANT1. It counts as biochemical.
Data set [9] in a line: in vitro. The following applies: Saccharomyces cerevisiae. The source holds these as a separate data set.
The subject of data set [10] is yeast strain expressing hANT4. Description: microbe, parasite or virus in culture. In kind it is cell-based. The following applies: Saccharomyces cerevisiae, read-out: Activity hANT4 IC50.
Data set [11] addresses T3, human ANT3 (Homo sapiens, UniProt P12236).
T3 sequence (P12236 1-298): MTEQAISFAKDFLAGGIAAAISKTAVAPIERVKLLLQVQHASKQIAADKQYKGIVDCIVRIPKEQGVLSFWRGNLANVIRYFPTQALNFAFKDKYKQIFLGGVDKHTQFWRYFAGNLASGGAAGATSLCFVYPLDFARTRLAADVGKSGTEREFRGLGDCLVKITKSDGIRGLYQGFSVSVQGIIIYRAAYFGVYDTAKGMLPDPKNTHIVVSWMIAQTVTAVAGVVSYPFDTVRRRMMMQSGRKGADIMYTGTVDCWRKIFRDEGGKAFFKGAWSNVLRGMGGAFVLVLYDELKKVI
As to the kind of experiment: ADP/ATP exchange with Lactococcus lactis expressing hANT3. In kind it is biochemical.

The nature of data set [12]: in vitro. To be noted: Saccharomyces cerevisiae. This is another data set of the same source.
The target of a further data set is T4, human ANT4 (Homo sapiens, UniProt Q9H0C2).
T4 sequence (Q9H0C2 1-315): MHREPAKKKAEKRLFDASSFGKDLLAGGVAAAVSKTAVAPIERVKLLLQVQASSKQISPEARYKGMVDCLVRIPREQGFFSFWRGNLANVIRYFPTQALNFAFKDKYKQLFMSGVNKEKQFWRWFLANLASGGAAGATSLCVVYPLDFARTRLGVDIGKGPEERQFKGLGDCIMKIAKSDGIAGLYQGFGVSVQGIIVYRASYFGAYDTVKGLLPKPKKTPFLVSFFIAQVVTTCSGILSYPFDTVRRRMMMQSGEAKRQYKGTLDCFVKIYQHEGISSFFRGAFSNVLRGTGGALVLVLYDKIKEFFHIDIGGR
As to the kind of experiment: ADP/ATP exchange with isolated yeast mitochondria expressing hANT4. It counts as biochemical.

Data set [13] deals with T3, human ANT3. As to the kind of experiment: ADP/ATP exchange with isolated yeast mitochondria expressing hANT3. In kind it is biochemical.
Data set [14] relates to yeast strain expressing hANT2. Description: microbe, parasite or virus in culture. In kind it is cell-based. The following applies: Saccharomyces cerevisiae, read-out: Activity hANT2 IC50.
Another data set deals with MiaPaCa-2 cells. Description: Oxygen consumption rate in MiaPaCa-2 cells. In kind it is cell-based, human. To be noted: after ADP addition, leelamine 50 pM as printed. A digest of the protocol: (§1)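 Cells were kept in RPMI1640 with 10% FBS, plated at 20,000/well, and incubated overnight at 37 °C in 5% CO2. Before the assay, medium was replaced with MAS buffer (mannitol/sucrose/KH2PO4/MgCl2/HEPES/EGTA, 0.2% fatty-acid-free BSA, pH 7.4) plus 10 mM pyruvate and […]. Sequential injections were atpenin A5, 3.5 mM ADP, plasma membrane permeabilizer, then test compound or cATR control. OCR was read on an extracellular flux analyzer.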

In another data set the test system is HCT116 cells. Description: Oxygen consumption rate in HCT116 cells. The following applies: after ADP addition, leelamine 50 pM as printed. It counts as cell-based, human. A digest of the protocol:
as §1

Some results are limits rather than exact numbers.

The values below come from article PMC6559718 (Journal of biomolecular screening, 2016).

In the case of `Cc1cc(C(C#N)c2ccc(Cl)cc2)c(Cl)cc1NC(=O)c1cc(I)cc(I)c1O` (stereo not shown) [Closantel], the IC50 – broadly, the concentration needed to halve the response being measured – is 6.3 ± 2.3 µM in [1]; over 100 µM in “in vitro [2]”; 24 ± 4.2 µM against human ANT2 [3]; 4.7 ± 0.8 µM in [4]; 92 ± 32 µM at human ANT2 [5]; over 100 µM in “in vitro [6]”. Besides, the IC50 was 15 ± 2.8 µM at human ANT1 [7]; 52 ± 15 µM against human ANT1 [8]; over 100 µM in “in vitro [9]”; 9.6 ± 8.7 µM in data set [10]; 47 ± 11 µM at human ANT3 [11]; over 100 µM in “in vitro [12]”. In addition, the IC50 stood at 64 ± 25 µM against human ANT4, 100 ± 32 µM at human ANT3 [13] and 6.1 ± 2.4 µM in data set [14]. For the same molecule, in the data set on human ANT isoforms, the “inhibition of [3H]ADP uptake by L. lactis” value was “inhibited”. In addition, on human ANT1 [7] (L. lactis assay), the “selectivity for hANT1 over hANT3” value is listed as ~ 3 fold. For the same molecule, the “oxygen consumption rate (OCR)” value in the data set with MiaPaCa-2 cells is on record as “Neither CD437 nor closantel produced an appreciable level of reduction of OCR”; in the data set on HCT116 cells, “inhibited OCR”.
